These results are taken from ChEMBL document CHEMBL4673330, “Preparations and antioxidant activities of sesamol and it's derivatives” (Bioorg Med Chem Lett, 2021).

Holding throughout (type): functional
The nature of experiment [1]: Antioxidant activity assessed as reduction in lipid peroxidation by measuring antiperoxide-index at 1.2 g/L by thiobarbituric acid method relative to control. Details: scale not given: the % may be the effect or the level left. The gist of the method: (§1)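 Anti-lipid-peroxidation (antiperoxide index, %) was tested at 0.2–1.2 g/L, with sesamol as positive control. Values are means ± SD from at least eight independent experiments, each in triplicate (n = 3), with t-tests (p < 0.05).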

Experiment [2] in a line: Antioxidant activity assessed as reduction in lipid peroxidation by measuring antiperoxide-index at 1 g/L by thiobarbituric acid method relative to control. Set-up: scale not given: the % may be the effect or the level left. The gist of the method:
as §1

The nature of experiment [3]: Antioxidant activity assessed as reduction in lipid peroxidation by measuring antiperoxide-index at 0.8 g/L by thiobarbituric acid method relative to control. Details: scale not given: the % may be the effect or the level left. The procedure, abridged: as §1
Experiment [4] in a line: Antioxidant activity assessed as reduction in lipid peroxidation by measuring antiperoxide-index at 0.6 g/L by thiobarbituric acid method relative to control. Details: scale not given: the % may be the effect or the level left. The procedure, abridged:
as §1

Experiment [5] in a line: Antioxidant activity assessed as reduction in lipid peroxidation by measuring antiperoxide-index at 0.4 g/L by thiobarbituric acid method relative to control. Details: scale not given: the % may be the effect or the level left. The procedure, abridged:
as §1

The nature of experiment [6]: Antioxidant activity assessed as reduction in lipid peroxidation by measuring antiperoxide-index at 0.2 g/L by thiobarbituric acid method relative to control. Set-up: scale not given: the % may be the effect or the level left. The procedure, abridged:
as §1

Experiment [7] is described as follows: Antioxidant activity assessed as reduction of potassium ferricyanide trivalent iron into potassium ferrocyanide bivalent iron and ferrous iron by measuring eliminate efficiency at 1.2 g/L relative to control. Set-up: scale not given: the % may be the effect or the level left. The procedure, abridged:
(§2)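 Reducing capacity was read as absorbance at 700 nm, where higher absorbance means greater reducing ability. Tested at 0.2–1.2 g/L against sesamol as positive control. Values are means from at least eight independent experiments, each in triplicate (n = 3), with t-tests (p < 0.05).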

A short description of experiment [8]: Antioxidant activity assessed as reduction of potassium ferricyanide trivalent iron into potassium ferrocyanide bivalent iron and ferrous iron by measuring eliminate efficiency at 1 g/L relative to control. Set-up: scale not given: the % may be the effect or the level left. The procedure, abridged:
as §2

A short description of experiment [9]: Antioxidant activity assessed as reduction of potassium ferricyanide trivalent iron into potassium ferrocyanide bivalent iron and ferrous iron by measuring eliminate efficiency at 0.8 g/L relative to control. Set-up: scale not given: the % may be the effect or the level left. The procedure, abridged: as §2
Experiment [10] can be described thus: Antioxidant activity assessed as reduction of potassium ferricyanide trivalent iron into potassium ferrocyanide bivalent iron and ferrous iron by measuring eliminate efficiency at 0.6 g/L relative to control. Set-up: scale not given: the % may be the effect or the level left. The gist of the method: as §2
A short description of experiment [11]: Antioxidant activity assessed as reduction of potassium ferricyanide trivalent iron into potassium ferrocyanide bivalent iron and ferrous iron by measuring eliminate efficiency at 0.4 g/L relative to control. Details: scale not given: the % may be the effect or the level left. The gist of the method:
as §2

A short description of experiment [12]: Antioxidant activity assessed as reduction of potassium ferricyanide trivalent iron into potassium ferrocyanide bivalent iron and ferrous iron by measuring eliminate efficiency at 0.2 g/L relative to control. Set-up: scale not given: the % may be the effect or the level left. The procedure, abridged:
as §2

The nature of experiment [13]: Antioxidant activity assessed as superoxide anion radical scavenging rate at 1 g/L relative to control. The procedure, abridged: (§3)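 Pyrocatechol autoxidation in weak alkaline medium produces a coloured intermediate and superoxide anion; the intermediate absorbs maximally at 320 nm. Scavenging rate was measured at 0.2–1.2 g/L, with sesamol as positive control. Values are means ± SD from at least eight independent experiments, each in triplicate (n = 3), with t-tests (p < 0.05).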

A short description of experiment [14]: Antioxidant activity assessed as superoxide anion radical scavenging rate at 1.2 g/L relative to control. The gist of the method: as §3
The nature of experiment [15]: Antioxidant activity assessed as superoxide anion radical scavenging rate at 0.8 g/L relative to control. The procedure, abridged:
as §3

Experiment [16] can be described thus: Antioxidant activity assessed as superoxide anion radical scavenging rate at 0.4 g/L relative to control. The procedure, abridged: as §3
A short description of experiment [17]: Antioxidant activity assessed as superoxide anion radical scavenging rate at 0.6 g/L relative to control. The procedure, abridged: as §3
Experiment [18] in a line: Antioxidant activity assessed as superoxide anion radical scavenging rate at 0.2 g/L relative to control. The gist of the method:
as §3

Experiment [19] can be described thus: Antioxidant activity assessed as hydroxyl radical scavenging rate at 1 g/L relative to control. The gist of the method:
(§4)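 Hydroxyl radical scavenging was read as absorbance of the reaction solution at 510 nm by a fixed reaction time method. Derivatives were tested at 0.2–1.2 g/L, with sesamol as positive control. Values are means ± SD from at least eight independent experiments, each in triplicate (n = 3), with t-tests (p < 0.05).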

Experiment [20] can be described thus: Antioxidant activity assessed as hydroxyl radical scavenging rate at 1.2 g/L relative to control. The procedure, abridged:
as §4

A short description of experiment [21]: Antioxidant activity assessed as hydroxyl radical scavenging rate at 0.8 g/L relative to control. The gist of the method:
as §4

Experiment [22] in a line: Antioxidant activity assessed as hydroxyl radical scavenging rate at 0.4 g/L relative to control. The procedure, abridged:
as §4

A short description of experiment [23]: Antioxidant activity assessed as hydroxyl radical scavenging rate at 0.6 g/L relative to control. The gist of the method:
as §4

Experiment [24] in a line: Antioxidant activity assessed as hydroxyl radical scavenging rate at 0.2 g/L relative to control. The gist of the method: as §4

As to `O=c1oc2ccc3c(c2c2c(Cl)cccc12)OCO3`, the Activity in [1] came out at 93.8%; in [2], 91.1%; in experiment [3] it was 82.8%; in experiment [4], 69%; in experiment [5], 38.4%; in experiment [6], 16%. Moreover, the Activity came to 93.6% in [7]; 92.7% in experiment [8]; 84.3% in experiment [9]; 72.6% in experiment [10]; 38.2% in [11]; 15.9% in [12]. Further, the Activity was determined as 87.4% in [13]; 88.3% in experiment [14]; 79.4% in experiment [15]; 34.8% in experiment [16]; 66.2% in [17]; 15.2% in experiment [18]. For the same molecule, the Activity in experiment [19] stood at 87.4%; in experiment [20], 88.2%; in experiment [21] it was 83.2%; in experiment [22], 38.7%; in experiment [23], 69.3%; in [24], 16.1%.
In the case of `O=C(Oc1ccc2c(c1)OCO2)c1ccccc1Cl`, the Activity in experiment [1] amounted to 83.5%; in experiment [2] it was 81.1%; in experiment [3], 73.7%; in experiment [4], 61.4%; in experiment [5], 34.1%; in experiment [6] it was 14.2%. The Activity in [7] was 85.6%; in experiment [8], 84.7%; in [9], 77%; in experiment [10], 66.4%; in experiment [11] it was 34.9%; in experiment [12], 14.6%. Further, the Activity was found to be 76.5% in [13]; 77.2% in experiment [14]; 69.5% in experiment [15]; 30.5% in experiment [16]; 57.9% in experiment [17]; 13.3% in [18]. The Activity was 77.5% in experiment [19]; 78.2% in [20]; 73.8% in experiment [21]; 34.4% in experiment [22]; 61.5% in experiment [23]; 14.2% in experiment [24].
In the case of `O=c1oc2ccc3c(c2c2ccc(Cl)cc12)OCO3`, the Activity was 97.2% in experiment [1]; 94.4% in experiment [2]; 85.8% in experiment [3]; 71.5% in experiment [4]; 39.7% in experiment [5]; 16.6% in [6]. Besides, the Activity in experiment [7] was found to be 94.3%; in experiment [8], 93.4%; in [9] it was 84.9%; in experiment [10], 73.2%; in experiment [11], 38.5%; in experiment [12], 16.1%. Moreover, the Activity in experiment [13] was found to be 92.6%; in experiment [14] it was 93.5%; in [15] it was 84.2%; in experiment [16], 36.9%; in experiment [17], 70.1%; in experiment [18] it was 16.1%. The Activity in experiment [19] turned out to be 92.6%; in experiment [20], 93.6%; in experiment [21] it was 88.2%; in experiment [22], 40.8%; in experiment [23], 73.5%; in experiment [24], 17%.
With `O=c1oc2ccc3c(c2c2cc(Cl)ccc12)OCO3`, the Activity in experiment [1] worked out at 99.4%; in experiment [2], 96.5%; in experiment [3], 87.8%; in experiment [4], 73.1%; in experiment [5], 40.6%; in experiment [6], 16.9%. Also, the Activity in experiment [7] is 99.8%; in [8], 98.8%; in experiment [9], 89.9%; in [10], 77.5%; in experiment [11], 40.8%; in experiment [12] it was 17%. Further, the Activity in experiment [13] turned out to be 95.7%; in experiment [14], 96.7%; in experiment [15] it was 87%; in experiment [16], 38.1%; in experiment [17], 72.5%; in experiment [18], 16.6%. Further, the Activity in [19] came out at 97.4%; in [20] it was 98.3%; in experiment [21] it was 92.7%; in [22], 42.9%; in experiment [23], 77.3%; in experiment [24], 17.9%.
